# Bioassay records as filed in PubChem.
# GASC1 inh: KDM4C (human) demethylase inhibition. inhibition, % at 12.5 µM. 96,000 compounds, 0.15% hits. AID 720574. GST-KDM4C 2-372, H3K9me3 peptide, LANCE TR-FRET;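 active means mean replicate inhibition above about 25%, with at least 55% of replicates also reaching it, limit read from the data, passing the limit was not always enough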
#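 Material: N-terminal GST-fused human GASC-1 (KDM4C) fragment, residues 2-372. Input: 10 nM enzyme. Incubation: enzyme reaction 30 min, then detection 60 min, both room temperature. Doses: one test concentration per compound. Read-out basis: inhibition from TR-FRET ratio decrease. Detection: LANCE TR-FRET, excitation 340 nm, emissions 618 and 671 nm.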
# Pf Dd2 growth: P. falciparum Dd2 growth inhibition; SYBR Green, 72 h; stronger effect = lower value; activity change, % at 10 µM; 94,000 compounds, 2.3% hits; AID 1159554; in the data active means activity change below about -80%
# T cruzi growth-1: blocks T. cruzi growth in NIH3T3 culture | 77,000 compounds, 5.9% hits | AID 624255 | inhibition, % at 8.34 µM | T. cruzi beta-gal in NIH3T3, GalScreen luminescence, 90 h;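 active means mean inhibition above about 93%, with at least 55% of replicates each passing it, limit read from the data, passing the limit was not always enough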
# IDH1 mut inh: IDH1 R132H (human) inhibition | inhibition, % at 10 µM | IDH1 R132H reductase, diaphorase/resazurin fluorescence, 60 min | O75874 | 70,000 compounds, 0.18% hits; in the data active means inhibition above about 34%;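 further: 0% = DMSO and 100% = no enzyme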
# T cruzi growth-2: blocks T. cruzi growth in NIH3T3 host cells | AID 651739 | 5,600 compounds, 72% hits | T. cruzi beta-gal in NIH3T3, GalScreen luminescence, 90 h | inhibition, % at 8.35 µM | shares compounds with T cruzi growth-1;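 active means mean replicate inhibition above about 95% and at least 55% of replicates individually reaching it, limit read from the data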
# T cruzi growth-3: blocks T. cruzi growth in NIH3T3 host cells | shares compounds with T cruzi growth-1 | T. cruzi beta-gal in NIH3T3, GalScreen luminescence, 90 h | inhibition, % at 2.09 µM | 5,600 compounds, 21% hits;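 active means mean inhibition above about 95%, with at least 55% of replicates also reaching it, limit read from the data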;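 further: plate controls were neutral control median for no effect and positive control median for full effect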
# 3T3 cytotox: kills mouse NIH/3T3 fibroblasts; shares compounds with T cruzi growth-1; NIH/3T3 viability, CellTiter-Glo ATP luminescence, 90 h; cytotoxicity (signal decrease), % at 8.35 µM; 5,600 compounds, 14% hits; AID 651742;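 active means mean signal decrease across replicates above about 35% based on untreated-well scatter, with enough replicates individually passing, limit read from the data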;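 further: 0% = median of neutral control wells and 100% = median of positive control wells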
# 3T3 cytotox 2: cytotoxicity in mouse NIH/3T3 fibroblasts | shares compounds with T cruzi growth-1 | NIH/3T3 viability, CellTiter-Glo ATP luminescence, 90 h | inhibition, % at 24.9 µM | 5,600 compounds, 56% hits;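 active means mean loss of cell viability signal at or above a set limit, and enough replicates individually reaching it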;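 further: 0% = median of neutral control wells and 100% = median of positive control wells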
# * marks the source's active call; other numbers are inactive results; . = no result shown. Sampled rows, rich in hits. Any-hit rate of the full collection: about 5.9%.
SMILES,GASC1 inh,Pf Dd2 growth,T cruzi growth-1,IDH1 mut inh,T cruzi growth-2,T cruzi growth-3,3T3 cytotox,3T3 cytotox 2
O=C(Cc1ccncc1)N1CCCCN2[C@@H](CO)[C@H](c3ccc(C#Cc4ccccc4F)cc3)[C@@H]2C1,-0.3,-42.1,112.5*,.,112.0*,79.1,49.8*,103.8*
O=C(Cc1ccccc1)N1CCCCN2[C@@H](CO)[C@@H](c3ccc(C#Cc4ccccc4)cc3)[C@@H]2C1,-1.8,-55.5,106.2*,.,99.9*,102.0*,120.5*,104.8*
O=C(Cc1ccccc1)N1CCCCN2[C@H](CO)[C@H](c3ccc(C#Cc4ccccc4)cc3)[C@@H]2C1,2.4,-24.0,119.8*,.,102.2*,115.4*,26.8,103.3*
c1ccc(CC(c2ccccc2)N2CCCCC2)cc1 (centres undefined),.,.,.,-1.0,.,.,.,.
O=C(Cc1ccccc1)N1CCCCN2[C@H](CO)[C@@H](c3ccc(C#CC4(O)CCCC4)cc3)[C@@H]2C1,-0.7,-5.0,37.9,.,.,.,.,.
O=C(Cc1ccccc1)N1CCCCN2[C@H](CO)[C@H](c3ccc(C#CC4(O)CCCC4)cc3)[C@H]2C1,-1.2,-10.5,99.9*,.,61.9,53.2,-7.8,30.4*
